What is called EC50 is the concentration at which the effect is half-maximal. A low value points to higher potency in that assay. Usually pEC50 stands for the EC50 on a negative log10 scale, so that one unit is a factor of ten.

The nature of series [1]: Selectivity index, ratio of CC50 for primary human hepatocytes to EC50 for liver stage Plasmodium vivax hypnozoite infected in human hepatocytes. In kind it is toxicity, cell-based. The note with it: read-out: Ratio CC50/EC50.
Series [2] in a line: Cytotoxicity against human HepG2 cells incubated for 72 hrs by Hoechst 33342 staining based assay. In kind it is toxicity, cell-based. Put shortly:
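HepG2 cells, 2000 per collagen-coated well, treated the following day by pin transfer from a 12-point 1:3 dilution series (1000× DMSO stocks). Puromycin positive control; 0.1% v/v DMSO negative. After 72 h: fixed, Hoechst 33342 nuclear stain, high-content imaging. CC50 fitted per run from duplicate wells; three independent experiments.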

A short description of series [3]: Selectivity index, ratio of CC50 for human HepG2 cells to EC50 for asexual blood stage Plasmodium falciparum W2. The note with it: read-out: Ratio CC50/EC50. In kind it is toxicity.
Series [4] in a line: Selectivity index, ratio of CC50 for primary human hepatocytes to EC50 for liver stage Plasmodium vivax schizont infected in human hepatocytes. The format is toxicity, cell-based. The note with it: read-out: Ratio CC50/EC50.
For series [5], the system named is Plasmodium vivax. Briefly: Antimalarial activity against liver stage Plasmodium vivax hypnozoite infected in human hepatocytes preincubated for 5 to 10 days followed by compound addition and measured after 12 days post infection by immunofluorescence staining based assay. In kind it is functional, organism-based. The note with it: hepatocyte. A digest of the protocol:
(§1)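 Primary human hepatocytes seeded at 18 000 per collagen-coated well. Two days later, infected with sporozoites from mosquitoes fed P. vivax patient blood (Cambodia) 18 days earlier; a different isolate was used per experiment. Radical-cure mode: treated days 5–7 post-infection. Day 12: fixed, anti-PvUIS4 immunofluorescence, high-content imaging. Nigericin and 0.1% DMSO controls. Duplicate wells; two independent experiments.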

In series [6] the test system is Plasmodium vivax. Briefly: Antimalarial activity against liver stage Plasmodium vivax schizont infected in human hepatocytes preincubated for 5 to 10 days followed by compound addition and measured after 12 days post infection by immunofluorescence staining based assay. The format is functional, organism-based. The note with it: hepatocyte. A digest of the protocol: as §1

The nature of series [7]: Cytotoxicity against human primary hepatocytes. The format is toxicity, cell-based, Hepatocyte. Put shortly:
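Host primary human hepatocytes (18 000 per collagen-coated well) in the P. vivax liver-stage radical-cure cultures. Compound given days 5–7 post-infection from a 12-point 1:3 dilution series; fixed at day 12 and imaged by high-content imaging. 0.1% DMSO negative control. CC50 fitted per run from duplicate wells; two independent experiments.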

The subject of another series is Plasmodium falciparum. Briefly: Antimalarial activity against asexual blood stage Plasmodium falciparum W2 incubated for 72 hrs by Hoechst 33342 staining based assay. In kind it is functional, organism-based. Put shortly:
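P. falciparum W2 ring stages plated at 2% parasitemia and 0.75% hematocrit. Cells allowed to settle, then dosed by pin transfer from a 12-point 1:3 dilution series made from 1000× DMSO stocks. Artemisinin was the positive control and 0.1% v/v DMSO the negative. After 72 h: fixed, Hoechst 33342 DNA stain, high-content imaging. EC50 fitted per run from duplicate wells; three independent experiments.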

A value given as a limit tells only on which side of the number the result lay.

Take `CC1=CC[C@@]23COC(=O)[C@@H](O)[C@H](C)CCOC(=O)/C=C/C=C\C(=O)O[C@@H]4C[C@@H](O[C@@H]2C1)[C@@]1(CO1)[C@]43C`: the selectivity ratio in series [1] worked out at 10.1; in series [3] it was 7.95; in series [4] it was 77.7. The CC50 at 72 h in series [2] (read-out: CC50) and in series [2] (read-out: pCC50 (converted)) was 3.55 nM in each case. For the same compound, the EC50 in the series on Plasmodium vivax [5] is 30.9 nM; in the series with Plasmodium vivax [6], 4.07 nM; in the series on Plasmodium falciparum, 0.45 nM. Moreover, the negative-log EC50 (pEC50) was determined as 7.51 in the series with Plasmodium vivax [5], 8.39 in the series on Plasmodium vivax [6] and 9.35 with Plasmodium falciparum. Moreover, the CC50 in series [7] (read-out: CC50) and in series [7] (read-out: pCC50 (converted)) was 316 nM in each case.
For `CC1=C[C@H]2O[C@@H]3C[C@@H](O)[C@](C)([C@@]2(CO)CC1)[C@@]31CO1`, the EC50 in the series on Plasmodium vivax [5] was > 3310 nM; with Plasmodium vivax [6] it was > 10000 nM; in the series with Plasmodium falciparum, > 4370 nM. In addition, the negative-log EC50 (pEC50) with Plasmodium vivax [5] is < 5.48; in the series on Plasmodium vivax [6], < 5; in the series with Plasmodium falciparum it was < 5.36.
Regarding `CC(=O)OC[C@]12CCC(C)=C[C@H]1O[C@@H]1[C@H](O)[C@@H](OC(C)=O)[C@@]2(C)[C@]12CO2` (single isomer, unassigned), the selectivity ratio in series [1] is 10.7; in series [3], 4.43; in series [4] it was 28.7. In addition, the pEC50 is 7.44 with Plasmodium vivax [5], 7.87 with Plasmodium vivax [6] and 8.21 with Plasmodium falciparum.
For the compound `CO[C@@H]1C[C@@H](C[C@H]2CC[C@H](C)[C@H]([C@@H](C)C(=O)O)O2)O[C@]2(O[C@](C)([C@H]3CC[C@@](C)([C@@H]4O[C@@H]([C@H]5O[C@@](O)(CO)[C@H](C)C[C@@H]5C)C[C@@H]4C)O3)C[C@H]2C)[C@@H]1C` [NIGERICIN], the selectivity ratio is > 16.3 in series [1] and > 38.9 in series [4]. Further, in series [7] (read-out: pCC50 (converted)), the CC50 is 200 nM.
With `COc1ccc(C[C@H](N)C(=O)N[C@H]2[C@@H](O)[C@H](n3cnc4c(N(C)C)ncnc43)O[C@@H]2CO)cc1` [PUROMYCIN], the selectivity ratio is 2.25 in series [1] and < 1 in series [4].
